Columns and labels:
[1] = Clearance in ICR mouse at 4 mg/kg, iv after 0.08 to 24 hrs by LC-MS/MS analysis; assay type: ADME, organism-based; conditions: in vivo
Procedure, shortened: (§1)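 Male ICR mice (29.7~37.4 g), single iv dose 4 mg/kg in DMSO:40% SBE-β-CD 20:80 (v/v). Retro-orbital blood at 0.08–24 h into EDTA-K2 tubes; plasma protein-precipitated with acetonitrile containing internal standards, analysed by LC-MS/MS; n=3 per time point; noncompartmental analysis.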

[2] = Half life in ICR mouse at 4 mg/kg, iv after 0.08 to 24 hrs by LC-MS/MS analysis; assay type: ADME, organism-based; conditions: in vivo; procedure, shortened: as §1
[3] = Volume of distribution at steady state n ICR mouse at 4 mg/kg, iv after 0.08 to 24 hrs by LC-MS/MS analysis; assay type: ADME, organism-based; conditions: in vivo, read-out: Vdss; procedure, shortened: as §1
SMMC-7721 [4] = experiment: Antiproliferative activity against human SMMC7721 cells assessed as growth inhibition at 8 uM after 72 hrs by CCK-8 assay relative to control; assay type: functional; conditions: SMMC-7721, 72 h, read-out: GI
A549 [5] = experiment: Induction of apoptosis in human A549 cells assessed as viable cells at 1 uM after 48 hrs by Annexin V-FITC/propidium iodide staining based flow cytometry (reference value: 98%); assay type: functional; conditions: A549, 48 h, read-out: Activity
Procedure, shortened: (§2)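 A549 seeded 4×10⁶ cells/well, dosed after 12 h with compound at various concentrations, harvested after 48 h. Resuspended in annexin-binding buffer, stained with Annexin V-FITC and propidium iodide for 15 min in the dark, analysed by flow cytometry; means of three separate experiments.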

A549 [6] = experiment: Induction of apoptosis in human A549 cells assessed as necrotic cells at 1 uM after 48 hrs by Annexin V-FITC/propidium iodide staining based flow cytometry (reference value: 0.135%); assay type: functional; procedure, shortened: as §2
HeLa [7] = experiment: Antiproliferative activity against human HeLa cells assessed as growth inhibition at 8 uM after 72 hrs by CCK-8 assay relative to control; assay type: functional; conditions: read-out: GI
A549 [8] = experiment: Cell cycle arrest in human A549 cells assessed as accumulation of cells at G0/G1 phase at 0.5 uM after 48 hrs by propidium iodide staining-based flow cytometry (reference value: 73.35%); assay type: functional
SMMC-7721 [9] = experiment: Antiproliferative activity against human SMMC7721 cells assessed as growth inhibition at 2 uM after 72 hrs by CCK-8 assay relative to control; assay type: functional; conditions: SMMC-7721, 72 h, read-out: GI
A549 [10] = experiment: Cell cycle arrest in human A549 cells assessed as accumulation of cells at G2/M phase at 1 uM after 48 hrs by propidium iodide staining-based flow cytometry (reference value: 13.62%); assay type: functional
A-375 [11] = experiment: Antiproliferative activity against human A375 cells assessed as decrease in cell viability after 72 hrs by CCK-8 assay; assay type: functional, cell-based; conditions: A-375, 72 h
Procedure, shortened: (§3)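 Cells grown to 70–85% confluence (A375, A549, HCT116 in RPMI1640; HeLa, SMMC7721 in DMEM; 10% FBS, 37 °C, 5% CO2), seeded 4000/well, dosed after 12 h across a concentration range, incubated 72 h, then CCK-8 for 1 h; absorbance at 450 nm. IC50 as mean ± SD of three separate experiments.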

A549 [12] = experiment: Cell cycle arrest in human A549 cells assessed as accumulation of cells at S phase at 1 uM after 48 hrs by propidium iodide staining-based flow cytometry (reference value: 12.83%); assay type: functional
HCT-116 [13] = experiment: Antiproliferative activity against human HCT116 cells assessed as growth inhibition at 2 uM after 72 hrs by CCK-8 assay relative to control; assay type: functional; conditions: HCT-116, 72 h, read-out: GI
A549 [14] = experiment: Cell cycle arrest in human A549 cells assessed as accumulation of cells at S phase at 2 uM after 48 hrs by propidium iodide staining-based flow cytometry (reference value: 12.83%); assay type: functional
A549 [15] = experiment: Induction of apoptosis in human A549 cells assessed as late apoptotic cells at 0.5 uM after 48 hrs by Annexin V-FITC/propidium iodide staining based flow cytometry (reference value: 0.637%); assay type: functional; procedure, shortened: as §2
A549 [16] = experiment: Cell cycle arrest in human A549 cells assessed as accumulation of cells at G0/G1 phase at 1 uM after 48 hrs by propidium iodide staining-based flow cytometry (reference value: 73.35%); assay type: functional
HeLa [17] = experiment: Antiproliferative activity against human HeLa cells assessed as decrease in cell viability after 72 hrs by CCK-8 assay; assay type: functional, cell-based; procedure, shortened: as §3
A549 [18] = experiment: Cell cycle arrest in human A549 cells assessed as accumulation of cells at G2/M phase at 0.5 uM after 48 hrs by propidium iodide staining-based flow cytometry (reference value: 13.62%); assay type: functional
A549 [19] = experiment: Antiproliferative activity against human A549 cells assessed as growth inhibition at 8 uM after 72 hrs by CCK-8 assay relative to control; assay type: functional; conditions: A549, 72 h, read-out: GI
HeLa [20] = experiment: Antiproliferative activity against human HeLa cells assessed as growth inhibition at 2 uM after 72 hrs by CCK-8 assay relative to control; assay type: functional; conditions: read-out: GI
A549 [21] = experiment: Induction of apoptosis in human A549 cells assessed as late apoptotic cells at 1 uM after 48 hrs by Annexin V-FITC/propidium iodide staining based flow cytometry (reference value: 0.637%); assay type: functional; procedure, shortened: as §2
A549 [22] = experiment: Induction of apoptosis in human A549 cells assessed as early apoptotic cells at 2 uM after 48 hrs by Annexin V-FITC/propidium iodide staining based flow cytometry (reference value: 1.19%); assay type: functional; procedure, shortened: as §2
A549 [23] = experiment: Induction of apoptosis in human A549 cells assessed as necrotic cells at 0.5 uM after 48 hrs by Annexin V-FITC/propidium iodide staining based flow cytometry (reference value: 0.135%); assay type: functional; procedure, shortened: as §2
A-375 [24] = experiment: Antiproliferative activity against human A375 cells assessed as growth inhibition at 2 uM after 72 hrs by CCK-8 assay relative to control; assay type: functional; conditions: A-375, 72 h, read-out: GI
SMMC-7721 [25] = experiment: Antiproliferative activity against human SMMC7721 cells assessed as decrease in cell viability after 72 hrs by CCK-8 assay; assay type: functional, cell-based; conditions: SMMC-7721, 72 h; procedure, shortened: as §3
A549 [26] = experiment: Induction of apoptosis in human A549 cells assessed as viable cells at 2 uM after 48 hrs by Annexin V-FITC/propidium iodide staining based flow cytometry (reference value: 98%); assay type: functional; conditions: A549, 48 h, read-out: Activity; procedure, shortened: as §2
A549 [27] = experiment: Cell cycle arrest in human A549 cells assessed as accumulation of cells at S phase at 0.5 uM after 48 hrs by propidium iodide staining-based flow cytometry (reference value: 12.83%); assay type: functional
HCT-116 [28] = experiment: Antiproliferative activity against human HCT116 cells assessed as growth inhibition at 8 uM after 72 hrs by CCK-8 assay relative to control; assay type: functional; conditions: HCT-116, 72 h, read-out: GI
A549 [29] = experiment: Induction of apoptosis in human A549 cells assessed as early apoptotic cells at 1 uM after 48 hrs by Annexin V-FITC/propidium iodide staining based flow cytometry (reference value: 1.19%); assay type: functional; procedure, shortened: as §2
A549 [30] = experiment: Cell cycle arrest in human A549 cells assessed as accumulation of cells at G2/M phase at 2 uM after 48 hrs by propidium iodide staining-based flow cytometry (reference value: 13.62%); assay type: functional
A549 [31] = experiment: Induction of apoptosis in human A549 cells assessed as early apoptotic cells at 0.5 uM after 48 hrs by Annexin V-FITC/propidium iodide staining based flow cytometry (reference value: 1.19%); assay type: functional; procedure, shortened: as §2
A549 [32] = experiment: Cell cycle arrest in human A549 cells assessed as accumulation of cells at G0/G1 phase at 2 uM after 48 hrs by propidium iodide staining-based flow cytometry (reference value: 73.35%); assay type: functional
HCT-116 [33] = experiment: Antiproliferative activity against human HCT116 cells assessed as decrease in cell viability after 72 hrs by CCK-8 assay; assay type: functional, cell-based; conditions: HCT-116, 72 h; procedure, shortened: as §3
A-375 [34] = experiment: Antiproliferative activity against human A375 cells assessed as growth inhibition at 8 uM after 72 hrs by CCK-8 assay relative to control; assay type: functional; conditions: A-375, 72 h, read-out: GI
A549 [35] = experiment: Antiproliferative activity against human A549 cells assessed as decrease in cell viability after 72 hrs by CCK-8 assay; assay type: functional, cell-based; conditions: A549, 72 h; procedure, shortened: as §3
A549 [36] = experiment: Induction of apoptosis in human A549 cells assessed as viable cells at 0.5 uM after 48 hrs by Annexin V-FITC/propidium iodide staining based flow cytometry (reference value: 98%); assay type: functional; conditions: A549, 48 h, read-out: Activity; procedure, shortened: as §2
A549 [37] = experiment: Induction of apoptosis in human A549 cells assessed as late apoptotic cells at 2 uM after 48 hrs by Annexin V-FITC/propidium iodide staining based flow cytometry (reference value: 0.637%); assay type: functional; procedure, shortened: as §2
A549 [38] = experiment: Antiproliferative activity against human A549 cells assessed as growth inhibition at 2 uM after 72 hrs by CCK-8 assay relative to control; assay type: functional; conditions: A549, 72 h, read-out: GI
A549 [39] = experiment: Induction of apoptosis in human A549 cells assessed as necrotic cells at 2 uM after 48 hrs by Annexin V-FITC/propidium iodide staining based flow cytometry (reference value: 0.135%); assay type: functional; procedure, shortened: as §2
A549 [40] = experiment: Antitumor activity against human A549 cells xenografted in Balb/c nude mouse assessed as tumor growth inhibition at 25 mg/kg, ip administered twice per day for 21 days relative to control; assay type: functional; conditions: 504 h, read-out: TGI
Procedure, shortened: (§4)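 Female BALB/c nude mice, 5–6 weeks, implanted s.c. in right axilla with 3×10⁶ A549 cells; randomized at ~95 mm³ tumor volume, 4 per group. Dosed ip 25 mg/kg twice daily for 21 days; vehicle controls got DMA & 5% Solutol HS-15 (5:95). Tumor size (V=length×width²/2) and body weight measured every 3 days; TGI from volume change relative to control.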

[41] = Toxicity against nude Balb/c mouse xenografted with human A549 cells assessed as no change in body weight at 25 mg/kg, ip administered twice per day for 21 days and measured every 3 days during compound dosing; assay type: organism-based; conditions: in vivo; procedure, shortened: as §4

Compound	inhibition of growth at 8 µM (SMMC-7721 [4])	viability at 1 µM (A549 [5])	Activity (A549 [6])	inhibition of growth at 8 µM (HeLa [7])	Activity (A549 [8])	inhibition of growth at 2 µM (SMMC-7721 [9])	Activity (A549 [10])	IC50 (A-375 [11])	Activity (A549 [12])	inhibition of growth at 2 µM (HCT-116 [13])	Activity (A549 [14])	Activity (A549 [15])	Activity (A549 [16])	IC50 (HeLa [17])	Activity (A549 [18])	inhibition of growth at 8 µM (A549 [19])	inhibition of growth at 2 µM (HeLa [20])	Activity (A549 [21])	Activity (A549 [22])	Activity (A549 [23])	also measured
Nc1ccccc1NC(=O)c1ccc(COc2ccc(F)cc2)cc1																					clearance [1]: 118 mL/min/kg; half-life [2]: 33.6 min; Vd [3]: 2.33 L/kg
Nc1ccc(F)cc1NC(=O)c1ccc(CNC(=O)/C=C/c2cccnc2)cc1	71.7%	89%	4.71%	34.2%	75.24%	56.5%	18.67%	4.77 µM	7.26%	61.1%	9.43%	0.898%	74.07%	3.42 µM	17.79%	85.6%	20.6%	5.25%	3.97%	0.455%	inhibition of growth at 2 µM (A-375 [24]): 56.5%; IC50 (SMMC-7721 [25]): 8.63 µM; viability at 2 µM (A549 [26]): 91%; Activity (A549 [27]): 6.97%; inhibition of growth at 8 µM (HCT-116 [28]): 87.4%; Activity (A549 [29]): 1.01%; Activity (A549 [30]): 15.04%; Activity (A549 [31]): 2.17%; Activity (A549 [32]): 75.53%; IC50 (HCT-116 [33]): 1.57 µM; inhibition of growth at 8 µM (A-375 [34]): 71.7%; IC50 (A549 [35]): 6.81 µM; viability at 0.5 µM (A549 [36]): 96.5%; Activity (A549 [37]): 4.14%; inhibition of growth at 2 µM (A549 [38]): 21.9%; Activity (A549 [39]): 0.881%
CC(=O)Nc1ccc(C(=O)Nc2ccccc2N)cc1 [TACEDINALINE]	29.1%	89.7%	0.521%	29.1%	76.99%	23.5%	17.41%	9.64 µM	6.73%	13%	7.37%	1.86%	75.86%	13.4 µM	15.37%	29.1%	23.5%	5.87%	3.68%	4.6%	inhibition in vivo at 25 mg/kg (A549 [40]): 46.8%; Activity [41]: Non-Toxic; inhibition of growth at 2 µM (A-375 [24]): 12.8%; IC50 (SMMC-7721 [25]): 14.1 µM; viability at 2 µM (A549 [26]): 83.3%; Activity (A549 [27]): 7.64%; inhibition of growth at 8 µM (HCT-116 [28]): 44%; Activity (A549 [29]): 3.92%; Activity (A549 [30]): 15.25%; Activity (A549 [31]): 1.17%; Activity (A549 [32]): 77.38%; IC50 (HCT-116 [33]): 6.39 µM; inhibition of growth at 8 µM (A-375 [34]): 46.4%; IC50 (A549 [35]): 16.4 µM; viability at 0.5 µM (A549 [36]): 92.4%; Activity (A549 [37]): 9.92%; inhibition of growth at 2 µM (A549 [38]): 23.5%; Activity (A549 [39]): 3.15%

From ChEMBL document CHEMBL4396885, “Thioether-based 2-aminobenzamide derivatives: Novel HDAC inhibitors with potent in vitro and in vivo antitumor activity” (Eur J Med Chem, 2019)
